# Results from ChEMBL document CHEMBL5712901, “DOT1L inhibition blocks multiple myeloma cell proliferation by suppressing IRF4-MYC signaling” (2019).
# Calls of active or inactive are those of the source. The rule behind the calls is not given here.
# What was measured:
# RPMI-8226 [1] = test: Induction of apoptosis in human RPMI-8226 cells assessed as early apoptotic cells at 1 uM for 6 days by annexin-V based propidium iodide staining based flow cytometric analysis (reference value: 6.19%); assay type: functional; details: time 6 day
# MM1.S [2] = test: Effect on human MM1.S cells assessed as change in KLF2 mRNA level at 1 uM for 3 days by ChIP-qPCR analysis; assay type: functional, cell-based; details: time 3.0 day
# Outline: (§1)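 ChIP-qPCR for H3K79me2 at IRF4-MYC signaling genes after 1 μM inhibitor or DMSO for 3 days. Signal normalized to input DNA. An intergenic region 28 kb upstream of KLF2 served as negative control. Mean of 3 replications ± SEM.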
# RPMI-8226 [3] = test: Induction of apoptosis in human RPMI-8226 cells assessed as early apoptotic cells at 1 uM for 3 days by annexin-V based propidium iodide staining based flow cytometric analysis (reference value: 3.02%); assay type: functional; details: time 3 day
# RPMI-8226 [4] = test: Upregulation of SORL1 gene in human RPMI-8226 cells at 1 uM for 6 days by; assay type: functional, cell-based; details: time 6.0 day
# MM1.S [5] = test: Upregulation of TP53I3 gene in human MM1.S cells at 1 uM for 6 days by; assay type: functional, cell-based; details: time 6.0 day
# MM1.S [6] = test: Upregulation of S100A10 gene in human MM1.S cells at 1 uM for 6 days by; assay type: functional, cell-based; details: time 6.0 day
# RPMI-8226 [7] = test: Upregulation of FNBP1 gene in human RPMI-8226 cells at 1 uM for 6 days by; assay type: functional, cell-based; details: time 6.0 day
# RPMI-8226 [8] = test: Upregulation of PYCARD gene in human RPMI-8226 cells at 1 uM for 6 days by; assay type: functional, cell-based; details: time 6.0 day
# MM1.S [9] = test: Upregulation of HLA-DMA gene in human MM1.S cells at 1 uM for 6 days by; assay type: functional, cell-based; details: time 6.0 day
# Outline: (§2)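 Human myeloma lines RPMI-8226 and MM.1S exposed to 1 μM DOT1L inhibitor, or DMSO, for 6 days. Whole-genome expression profiled on gene expression microarray.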
# RPMI-8226 [10] = test: Upregulation of NXF3 gene in human RPMI-8226 cells at 1 uM for 6 days by; assay type: functional, cell-based; details: time 6.0 day
# MM1.S [11] = test: Upregulation of GLYATL1 gene in human MM1.S cells at 1 uM for 6 days by; assay type: functional, cell-based; details: time 6.0 day; outline: as §2
# MM1.S [12] = test: Upregulation of CXCL12 gene in human MM1.S cells at 1 uM for 6 days by; assay type: functional, cell-based; details: time 6.0 day; outline: as §2
# RPMI-8226 [13] = test: Upregulation of CFH gene in human RPMI-8226 cells at 1 uM for 6 days by; assay type: functional, cell-based; details: time 6.0 day
# MM1.S [14] = test: Upregulation of CAPN2 gene in human MM1.S cells at 1 uM for 6 days by; assay type: functional, cell-based; details: time 6.0 day
# RPMI-8226 [15] = test: Upregulation of HOXB6 gene in human RPMI-8226 cells at 1 uM for 6 days by; assay type: functional, cell-based; details: time 6.0 day
# MM1.S [16] = test: Upregulation of CMTM3 gene in human MM1.S cells at 1 uM for 6 days by; assay type: functional, cell-based; details: time 6.0 day; outline: as §2
# RPMI-8226 [17] = test: Upregulation of ZG16B gene in human RPMI-8226 cells at 1 uM for 6 days by; assay type: functional, cell-based; details: time 6.0 day
# RPMI-8226 [18] = test: Downregulation of H3K79me2 level in human RPMI-8226 cells at 1 uM for 3 days by ChIP-qPCR analysis; assay type: functional, cell-based; details: time 3.0 day; outline: as §1
# MM1.S [19] = test: Upregulation of PYCARD gene in human MM1.S cells at 1 uM for 6 days by; assay type: functional, cell-based; details: time 6.0 day
# RPMI-8226 [20] = test: Upregulation of CCDC96 gene in human RPMI-8226 cells at 1 uM for 6 days by; assay type: functional, cell-based; details: time 6.0 day
# MM1.S [21] = test: Upregulation of CARD6 gene in human MM1.S cells at 1 uM for 6 days by; assay type: functional, cell-based; details: time 6.0 day
# MM1.S [22] = test: Upregulation of IQCE gene in human MM1.S cells at 1 uM for 6 days by; assay type: functional, cell-based; details: time 6.0 day
# RPMI-8226 [23] = test: Upregulation of IL1RAP gene in human RPMI-8226 cells at 1 uM for 6 days by; assay type: functional, cell-based; details: time 6.0 day
# MM1.S [24] = test: Upregulation of TTC39C gene in human MM1.S cells at 1 uM for 6 days by; assay type: functional, cell-based; details: time 6.0 day
# MM1.S [25] = test: Upregulation of LRRC56 gene in human MM1.S cells at 1 uM for 6 days by; assay type: functional, cell-based; details: time 6.0 day
# MM1.S [26] = test: Upregulation of IFITM1 gene in human MM1.S cells at 1 uM for 6 days by; assay type: functional, cell-based; details: time 6.0 day
# RPMI-8226 [27] = test: Upregulation of CCR2 gene in human RPMI-8226 cells at 1 uM for 6 days by; assay type: functional, cell-based; details: time 6.0 day
# MM1.S [28] = test: Upregulation of ZG16B gene in human MM1.S cells at 1 uM for 6 days by; assay type: functional, cell-based; details: time 6.0 day
# RPMI-8226 [29] = test: Upregulation of ACOT11 gene in human RPMI-8226 cells at 1 uM for 6 days by; assay type: functional, cell-based; details: time 6.0 day
# RPMI-8226 [30] = test: Upregulation of NOG gene in human RPMI-8226 cells at 1 uM for 6 days by; assay type: functional, cell-based; details: time 6.0 day
# RPMI-8226 [31] = test: Upregulation of HLA-DQB1 gene in human RPMI-8226 cells at 1 uM for 6 days by; assay type: functional, cell-based; details: time 6.0 day
# RPMI-8226 [32] = test: Upregulation of AGPAT9 gene in human RPMI-8226 cells at 1 uM for 6 days by; assay type: functional, cell-based; details: time 6.0 day
# RPMI-8226 [33] = test: Upregulation of IFI44 gene in human RPMI-8226 cells at 1 uM for 6 days by; assay type: functional, cell-based; details: time 6.0 day
# RPMI-8226 [34] = test: Upregulation of CACNB3 gene in human RPMI-8226 cells at 1 uM for 6 days by; assay type: functional, cell-based; details: time 6.0 day
# RPMI-8226 [35] = test: Upregulation of CARD6 gene in human RPMI-8226 cells at 1 uM for 6 days by; assay type: functional, cell-based; details: time 6.0 day
# MM1.S [36] = test: Upregulation of RAPGEF2 gene in human MM1.S cells at 1 uM for 6 days by; assay type: functional, cell-based; details: time 6.0 day
# RPMI-8226 [37] = test: Upregulation of SLC9A9 gene in human RPMI-8226 cells at 1 uM for 6 days by; assay type: functional, cell-based; details: time 6.0 day
# MM1.S [38] = test: Upregulation of ZNF862 gene in human MM1.S cells at 1 uM for 6 days by; assay type: functional, cell-based; details: time 6.0 day
# MM1.S [39] = test: Upregulation of NRIP1 gene in human MM1.S cells at 1 uM for 6 days by; assay type: functional, cell-based; details: time 6.0 day
# MM1.S [40] = test: Upregulation of RAB37 gene in human MM1.S cells at 1 uM for 6 days by; assay type: functional, cell-based; details: time 6.0 day
# RPMI-8226 [41] = test: Upregulation of HLA-DRB1 gene in human RPMI-8226 cells at 1 uM for 6 days by; assay type: functional, cell-based; details: time 6.0 day
# MM1.S [42] = test: Upregulation of EMILIN2 gene in human MM1.S cells at 1 uM for 6 days by; assay type: functional, cell-based; details: time 6.0 day; outline: as §2
# MM1.S [43] = test: Upregulation of GRHL3 gene in human MM1.S cells at 1 uM for 6 days by; assay type: functional, cell-based; details: time 6.0 day; outline: as §2
# RPMI-8226 [44] = test: Upregulation of IFIT1 gene in human RPMI-8226 cells at 1 uM for 6 days by; assay type: functional, cell-based; details: time 6.0 day
# MM1.S [45] = test: Upregulation of HLA-DQB1 gene in human MM1.S cells at 1 uM for 6 days by; assay type: functional, cell-based; details: time 6.0 day
# RPMI-8226 [46] = test: Upregulation of IFITM3 gene in human RPMI-8226 cells at 1 uM for 6 days by; assay type: functional, cell-based; details: time 6.0 day
# MM1.S [47] = test: Upregulation of CCDC74B gene in human MM1.S cells at 1 uM for 6 days by; assay type: functional, cell-based; details: time 6.0 day
# RPMI-8226 [48] = test: Upregulation of IGFBP6 gene in human RPMI-8226 cells at 1 uM for 6 days by; assay type: functional, cell-based; details: time 6.0 day
# MM1.S [49] = test: Upregulation of SLC9A9 gene in human MM1.S cells at 1 uM for 6 days by; assay type: functional, cell-based; details: time 6.0 day
compound,measurement,setting,value
CC(C)N(C[C@H]1O[C@@H](n2cnc3c(N)ncnc32)[C@H](O)[C@@H]1O)[C@H]1C[C@@H](CCc2nc3cc(C(C)(C)C)ccc3[nH]2)C1 [PINOMETOSTAT],Activity,RPMI-8226 [1],22.4%
same,Activity,MM1.S [2],Active
same,Activity,RPMI-8226 [3],7.39%
CC(C)N(CCCNC(=O)Nc1ccc(C(C)(C)C)cc1)C[C@H]1O[C@@H](n2cc(Br)c3c(N)ncnc32)[C@H](O)[C@@H]1O,Activity,RPMI-8226 [4],Active
same,Activity,MM1.S [5],Active
same,Activity,MM1.S [6],Active
same,Activity,RPMI-8226 [7],Active
same,Activity,RPMI-8226 [8],Active
same,Activity,MM1.S [9],Active
same,Activity,RPMI-8226 [10],Active
same,Activity,MM1.S [11],Active
same,Activity,MM1.S [12],Active
same,Activity,RPMI-8226 [13],Active
same,Activity,MM1.S [14],Active
same,Activity,RPMI-8226 [15],Active
same,Activity,MM1.S [16],Active
same,Activity,RPMI-8226 [17],Active
same,Activity,RPMI-8226 [18],Active
same,Activity,MM1.S [19],Active
same,Activity,RPMI-8226 [20],Active
same,Activity,MM1.S [21],Active
same,Activity,MM1.S [22],Active
same,Activity,RPMI-8226 [23],Active
same,Activity,MM1.S [24],Active
same,Activity,MM1.S [25],Active
same,Activity,MM1.S [26],Active
same,Activity,RPMI-8226 [27],Active
same,Activity,MM1.S [28],Active
same,Activity,RPMI-8226 [29],Active
same,Activity,RPMI-8226 [30],Active
same,Activity,RPMI-8226 [31],Active
same,Activity,RPMI-8226 [32],Active
same,Activity,RPMI-8226 [33],Active
same,Activity,RPMI-8226 [34],Active
same,Activity,RPMI-8226 [35],Active
same,Activity,MM1.S [36],Active
same,Activity,RPMI-8226 [37],Active
same,Activity,MM1.S [38],Active
same,Activity,MM1.S [39],Active
same,Activity,MM1.S [40],Active
same,Activity,RPMI-8226 [41],Active
same,Activity,MM1.S [42],Active
same,Activity,MM1.S [43],Active
same,Activity,RPMI-8226 [44],Active
same,Activity,MM1.S [45],Active
same,Activity,RPMI-8226 [46],Active
same,Activity,MM1.S [47],Active
same,Activity,RPMI-8226 [48],Active
same,Activity,MM1.S [49],Active
